Measured values taken from ChEMBL document CHEMBL1275584, “Genetically engineered lipopeptide antibiotics related to A54145 and daptomycin with improved properties” (Antimicrob Agents Chemother, 2010).
In brackets after ≈: the same amount, converted by molar mass.

How the values were obtained:
Staphylococcus aureus [1] = assay: Antibacterial activity against Staphylococcus aureus 42 in presence of 1% bovine pulmonary surfactant by CLSI method; format: functional; settings: Staphylococcus aureus, 42, Pulmonary surfactant
Method in brief: (§1)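 Broth MIC in Mueller-Hinton broth with 50 mg/liter CaCl2, run with or without 1% bovine pulmonary surfactant, following CLSI methods. Colonies came from frozen stocks streaked on sheep-blood tryptic soy agar (37°C, ~24 h). Incubation was at 37°C with rotation at 200 rpm. The ratio is MIC with surfactant divided by MIC without.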

Enterococcus faecium [2] = assay: Antibacterial activity against daptomycin resistant Enterococcus faecium 384 by CLSI method; format: functional
Method in brief: (§2)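 MICs were determined by CLSI broth methods in Mueller-Hinton broth with 50 mg/liter CaCl2, with or without 1% bovine pulmonary surfactant. Inocula came from single colonies streaked from glycerol stocks onto blood agar and grown at 37°C for ~24 h. Cultures were incubated at 37°C with rotation at 200 rpm.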

Staphylococcus aureus [3] = assay: Ratio of MIC for Staphylococcus aureus 42 in presence of 1% bovine pulmonary surfactant to MIC for Staphylococcus aureus 42 in absence of 1% bovine pulmonary surfactant; format: functional; method in brief: as §1
Staphylococcus aureus [4] = assay: Antibacterial activity against Staphylococcus aureus 42 in absence of 1% bovine pulmonary surfactant by CLSI method; format: functional; settings: Staphylococcus aureus, 42, Pulmonary surfactant; method in brief: as §1
Escherichia coli = assay: Antibacterial activity against imp4213 mutant Escherichia coli BAS849 by CLSI method; format: functional; method in brief: as §2
Staphylococcus aureus [5] = assay: Antibacterial activity against daptomycin resistant Staphylococcus aureus 1695 by CLSI method; format: functional; method in brief: as §2
Enterococcus faecalis [6] = assay: Antibacterial activity against daptomycin resistant Enterococcus faecalis 312 by CLSI method; format: functional; method in brief: as §2
Enterococcus faecium [7] = assay: Antibacterial activity against daptomycin sensitive Enterococcus faecium 14 by CLSI method; format: functional; method in brief: as §1
Staphylococcus aureus [8] = assay: Antibacterial activity against daptomycin sensitive and methicillin susceptible Staphylococcus aureus 42 by CLSI method; format: functional; method in brief: as §2
Staphylococcus aureus [9] = assay: Antibacterial activity against daptomycin sensitive and methicillin resistant Staphylococcus aureus MW2 by CLSI method; format: functional; method in brief: as §2
Staphylococcus aureus [10] = assay: Antibacterial activity against methicillin resistant Staphylococcus aureus 1616 by CLSI method; format: functional; method in brief: as §2
Enterococcus faecalis [11] = assay: Antibacterial activity against daptomycin sensitive Enterococcus faecalis 201 by CLSI method; format: functional; method in brief: as §1
Streptococcus pneumoniae [12] = assay: Antibacterial activity against daptomycin sensitive Streptococcus pneumoniae 402 by CLSI method; format: functional
Method in brief: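 S. pneumoniae MIC in CaCl2-supplemented Mueller-Hinton broth (50 mg/liter) with 5% lysed horse blood, following CLSI methods. Colonies were grown on sheep-blood agar at 37°C under 5% CO2. Assay incubation was at 37°C under 5% CO2 without aeration.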

Staphylococcus aureus [13] = assay: Antibacterial activity against daptomycin sensitive and methicillin resistant Staphylococcus aureus 399 by CLSI method; format: functional; method in brief: as §2
Streptococcus pneumoniae [14] = assay: Antibacterial activity against Streptococcus pneumoniae infected in CD1 mouse pneumonia model assessed as lung bacterial load at 6.25 mg/kg, sc administered at 1 and 4 hrs after bacterial challenge measured 24 hrs post infection (reference value: 2.69x10^8 CFU/ml); settings: route subcutaneous
Streptococcus pneumoniae [15] = assay: Antibacterial activity against Streptococcus pneumoniae infected in CD1 mouse pneumonia model assessed as lung bacterial load at 12.5 mg/kg, sc administered at 1 and 4 hrs after bacterial challenge measured 24 hrs post infection (reference value: 2.69x10^8 CFU/ml); settings: route subcutaneous
Streptococcus pneumoniae [16] = assay: Antibacterial activity against Streptococcus pneumoniae infected in CD1 mouse pneumonia model assessed as lung bacterial load at 25 mg/kg, sc administered at 1 and 4 hrs after bacterial challenge measured 24 hrs post infection (reference value: 2.69x10^8 CFU/ml); settings: route subcutaneous

Structure (SMILES) | MIC (Staphylococcus aureus [1]) [µg/mL] | MIC (Enterococcus faecium [2]) [µg/mL] | Ratio (Staphylococcus aureus [3]) | MIC (Staphylococcus aureus [4]) [µg/mL] | MIC (Escherichia coli) [µg/mL] | MIC (Staphylococcus aureus [5]) [µg/mL] | MIC (Enterococcus faecalis [6]) [µg/mL] | MIC (Enterococcus faecium [7]) [µg/mL] | MIC (Staphylococcus aureus [8]) [µg/mL] | MIC (Staphylococcus aureus [9]) [µg/mL] | MIC (Staphylococcus aureus [10]) [µg/mL] | MIC (Enterococcus faecalis [11]) [µg/mL] | MIC (Streptococcus pneumoniae [12]) [µg/mL] | MIC (Staphylococcus aureus [13]) [µg/mL] | CFU/ml (Streptococcus pneumoniae [14]) | CFU/ml (Streptococcus pneumoniae [15]) | CFU/ml (Streptococcus pneumoniae [16])
CCCCCCCCCC(=O)N[C@@H](Cc1c[nH]c2ccccc12)C(=O)N[C@H](CC(N)=O)C(=O)N[C@@H](CC(=O)O)C(=O)N[C@@H]1C(=O)NCC(=O)N[C@@H](CCCN)C(=O)N[C@@H](CC(=O)O)C(=O)N[C@H](C)C(=O)N[C@@H](CC(=O)O)C(=O)NCC(=O)N[C@H](CO)C(=O)N[C@@H]([C@H](C)CC(=O)O)C(=O)N[C@@H](CC(=O)c2ccccc2N)C(=O)O[C@@H]1C | 64 | 32 (≈ 19.7 µM) | 128 | 0.5 (≈ 0.309 µM) | 128 (≈ 79 µM) | 4 (≈ 2.47 µM) | 128 (≈ 79 µM) | 2 (≈ 1.23 µM) | 1 (≈ 0.617 µM) | 1 (≈ 0.617 µM) | 16 (≈ 9.87 µM) | 2 (≈ 1.23 µM) | 0.25 (≈ 0.154 µM) | 0.5 (≈ 0.309 µM) | – | – | –
CN[C@H](CC(C)C)C(=O)N[C@H]1C(=O)N[C@@H](CC(N)=O)C(=O)N[C@H]2C(=O)N[C@H]3C(=O)N[C@H](C(=O)N[C@H](C(=O)O)c4cc(O)cc(O)c4-c4cc3ccc4O)[C@H](O)c3ccc(c(Cl)c3)Oc3cc2cc(c3O[C@@H]2O[C@H](CO)[C@@H](O)[C@H](O)[C@H]2O[C@H]2C[C@](C)(N)[C@H](O)[C@H](C)O2)Oc2ccc(cc2Cl)[C@H]1O [VANCOMYCIN] | – | – | – | – | – | – | – | – | – | – | – | – | – | – | 1.81e+07 | 285000 | 9
CC[C@H](C)[C@@H]1NC(=O)[C@H]([C@H](C)CC(=O)O)NC(=O)[C@@H](CC(N)=O)NC(=O)CNC(=O)[C@@H]([C@H](OC)C(=O)O)NC(=O)[C@@H](CO)NC(=O)[C@H](CC(=O)O)NC(=O)[C@H](C)NC(=O)CN(C)C(=O)[C@@H](NC(=O)[C@@H](NC(=O)[C@@H](CCC(=O)O)NC(=O)[C@H](Cc2c[nH]c3ccccc23)NC(=O)CCCCCCCC(C)C)[C@H](O)C(N)=O)[C@H](C)OC1=O | 16 | 32 (≈ 19.6 µM) | 16 | 1 (≈ 0.613 µM) | 16 (≈ 9.81 µM) | 4 (≈ 2.45 µM) | 128 (≈ 78.4 µM) | 4 (≈ 2.45 µM) | 1 (≈ 0.613 µM) | 0.5 (≈ 0.306 µM) | 8 (≈ 4.9 µM) | 4 (≈ 2.45 µM) | 0.25 (≈ 0.153 µM) | 1 (≈ 0.613 µM) | – | – | –
CC[C@H](C)[C@@H]1NC(=O)[C@H]([C@H](C)CC(=O)O)NC(=O)[C@@H](CC(N)=O)NC(=O)CNC(=O)[C@H]([C@H](OC)C(=O)O)NC(=O)[C@@H](CCCCN)NC(=O)[C@H](CC(=O)O)NC(=O)[C@H](C)NC(=O)CN(C)C(=O)[C@@H](NC(=O)[C@H](CC(N)=O)NC(=O)[C@@H](CCC(=O)O)NC(=O)[C@H](Cc2c[nH]c3ccccc23)NC(=O)CCCCCCCC(C)C)[C@H](C)OC1=O | 16 | – | 8 | 2 (≈ 1.21 µM) | – | – | – | – | – | – | – | – | – | – | – | – | –
CC(C)CCCCCCCC(=O)N[C@@H](Cc1c[nH]c2ccccc12)C(=O)N[C@H](CC(N)=O)C(=O)N[C@@H](CC(=O)O)C(=O)N[C@@H]1C(=O)NCC(=O)N[C@@H](CCCN)C(=O)N[C@@H](CC(=O)O)C(=O)N[C@H](C)C(=O)N[C@@H](CC(=O)O)C(=O)NCC(=O)N[C@H](CO)C(=O)N[C@@H](CCC(=O)O)C(=O)N[C@@H](CC(=O)c2ccccc2N)C(=O)O[C@H]1C | 16 | – | 2 | 8 (≈ 4.94 µM) | – | – | – | – | – | – | – | – | – | – | – | – | –
CC[C@H](C)[C@@H]1NC(=O)[C@H]([C@H](C)CC(=O)O)NC(=O)[C@@H](CC(N)=O)NC(=O)CNC(=O)[C@H]([C@H](OC)C(=O)O)NC(=O)[C@@H](CC(N)=O)NC(=O)[C@H](CC(=O)O)NC(=O)[C@H](C)NC(=O)CN(C)C(=O)[C@@H](NC(=O)[C@@H](NC(=O)[C@@H](CCC(=O)O)NC(=O)[C@H](Cc2c[nH]c3ccccc23)NC(=O)CCCCCCCC(C)C)[C@H](O)C(N)=O)[C@H](C)OC1=O | 64 | – | 8 | 8 (≈ 4.82 µM) | – | – | – | – | – | – | – | – | – | – | – | – | –
